Compound activity from PubChem.
Compounds with a hit are over-represented: about 5.3% of the library has one in this group of screens.
T cruzi repl: T. cruzi replication inhibition. inhibition, % (concentration not given with the values). 1.4% of 300,000 active. T. cruzi beta-gal in NIH3T3, luminescence, 90 h. AID 1885;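 active means mean inhibition across valid replicates above about 55%, limit read from the data; inconclusive means mean below that limit but half or more replicates reach it; inactive means mean below it, under half of replicates reach it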;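 further: signal also drops with host cell toxicity which is not excluded here; 0% = plate median of DMSO wells and 100% = zero luminescence signal; higher percent means less beta-gal luminescence so fewer parasites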
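Read-out: Parasite load inhibition, % | Test system: Mouse NIH/3T3 fibroblasts infected with β-gal-expressing T. cruzi Tulahuen C4 | Amount: 5,000 cells/well | Medium: DMEM, 2% fetal bovine serum | Signal: GalScreen β-gal luminescence, detergent lysis, 60 min | Timing: 3 h attach, ≥90 h co-culture | Also added: Tulahuen C4 trypomastigotes, 5000/well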
Calb FLC: C. albicans growth modulation with fluconazole. growth inhibition, % (concentration not given with the values). AID 1979. C. albicans CaCi-2 + fluconazole, Alamar Blue growth, 48 h. 0.57% of 300,000 active;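 active means growth inhibition above about 58% in most replicates, limit read from the data, passing the limit was not always enough; inconclusive means exactly half the replicates above a set limit; inactive means most replicates below a set limit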;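 further: all wells also contain fluconazole at 8 µg/ml as a sub-toxic cotreatment; 0% = median of DMSO wells and 100% = median of geldanamycin control wells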
Beta apoptosis: beta cell apoptosis inhibition; protection from apoptosis, % (no concentration beside the values); 0.8% of 300,000 active; INS-1E cytokine-induced death, ATP luminescence, 48 h; percent of positive-control rescue, neutral wells zero;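 active means Every replicate reaches about 75%, or at least half do and their mean reaches it too, limit read from the data; inconclusive means At least half of replicates reach the limit but their mean does not; inactive means Under half of replicates reach the limit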;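 further: 0% = cytokine-treated negative control wells and 100% = positive control rescue; higher means more ATP so stronger rescue from cytokine killing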
CSC inhib: blocks cancer stem cells; AID 2717; inhibition, % at 7.5 µM; 1.1% of 300,000 active; cancer stem cell-like cells viability, luminescence; in the data active means inhibition above about 75%; inconclusive means no clear call, values can overlap the other calls; tested in HMLE shEcad cells
NALP3 yeast inh: inhibitors of NALP3 inflammasome in yeast; 0.39% of 330,000 active; inhibition, % at 10 µM; Yeast reconstituted NLRP3/ASC/caspase-1, beta-gal luminescence, 24 h;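 active means inhibition of 50% or more; inactive means inhibition below 50%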;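 further: plate controls were induced DMSO wells for no effect and uninduced yeast grown without galactose for full effect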
Mdm2-MdmX inh: inhibitors of human Mdm2/MdmX interaction | O15151+Q00987 | SaOS-2 split-luciferase Mdm2/MdmX complementation, luminescence | inhibition, % at 8 µM | 3% of 330,000 active | AID 485346;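 active means inhibition of at least 50% at 8 µM in the primary screen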
Starred values were filed as active, the others as inactive; ? = inconclusive; . = no result shown.

SMILES | T cruzi repl | Calb FLC | Beta apoptosis | CSC inhib | NALP3 yeast inh | Mdm2-MdmX inh
CCOC(=O)c1c(NC(=O)Cn2cnc([N+](=O)[O-])n2)sc2c1CCCC2 | 64* | -2 | 0 | 13 | 7 | 36
COc1cc(NC(=O)c2ccc(Cl)cc2Cl)ccc1NC(=O)c1cccs1 | 2 | -2 | -2 | 4 | 6 | -10
COc1ccc(Cl)c(Cn2c(NCc3ccco3)nc3c2c(=O)n(C)c(=O)n3C)c1 | . | . | 78* | 2 | 11 | 20
O=C(Cn1cnc2cc([N+](=O)[O-])ccc2c1=O)Nc1cccc2ccccc12 | 43 | -1 | 1 | 8 | 9 | 8
Nc1c(C(=O)c2ccccc2)sc(Nc2ccccc2)c1S(=O)(=O)c1ccccc1 | 55* | 6 | 13 | -2 | 14 | 17
Nc1[nH]n(-c2ccccc2)c(=O)c1N=Nc1ccc2c(c1)OCCO2 | 24 | -1 | -3 | 8 | 34 | -157
O=C(Cn1c2ccc(F)cc2c2nc3n(c(=O)c21)CCS3)N1CCCC1 | -2 | 89* | 4 | -9 | 4 | 29
CSc1ccc(/C=N/N(C)S(=O)(=O)c2ccc(C)cc2)cc1 | 15 | -5 | 3 | 12 | 42 | 14
CNc1ncnc(Sc2ccc(Cl)cc2)c1[N+](=O)[O-] | 66* | 6 | -4 | 18 | 14 | 15
Cc1ccc(-c2nc3ccc(Cl)cc3c(=O)n2O)cc1 | -3 | 106* | 4 | 3 | 29 | 47
COc1cc(/C=C/c2ccc3cccc(OC)c3n2)c(O)c([N+](=O)[O-])c1 | -17 | 4 | 28 | 2 | 12 | 43
C/C(Cl)=C/Cc1c(C)[nH]c2ccc(C)cc2c1=O | 71* | ? | -5 | -2 | -3 | -9
c1cn2c(NC3CCCCC3)c(-c3ccc(SC4CCCCC4)cc3)nc2cn1 | 48 | 8 | 0 | 126* | 11 | 37
NC(=O)c1ccccc1N/C=C/C(=O)c1ccc(Cl)cc1 | -1 | 1 | 27 | 22 | 11 | -162
Cc1cc(C)cc(Oc2nc3ccccn3c(=O)c2/C=C(\C#N)C(=O)NC2CCS(=O)(=O)C2)c1 (stereo not given) | -15 | 3 | -7 | 18 | 2 | 11
O=C(/C=C/c1ccco1)Oc1cc(Br)cc(/C=N/NC(=O)c2ccccc2O)c1 | 7 | 90* | 1 | 9 | . | .
COc1cc2c(cc1NC(=O)Nc1ccc(F)cc1)oc1ccccc12 | 60* | 0 | 9 | -19 | 17 | 15
O=C(COC(=O)C1CCC1)NC(=O)c1ccccc1 | -16 | 7 | 4 | -6 | 11 | -2
Cc1ccc(NCc2ccccc2)cc1 | 58* | -5 | -5 | -1 | 0 | 14
CNC(=S)N(C1=NCC(c2ccc([N+](=O)[O-])cc2)S1)c1ccccc1 (stereo not given) | 19 | -2 | -2 | 13 | 39 | -13
O=C(NNC(=O)c1c(O)c2ccccc2[nH]c1=O)c1ccccc1 | -2 | -12 | 0 | -8 | 50 | 7
COc1c(Cl)cc(Cl)cc1C(=O)Nc1ccc(NC(=O)c2cccs2)cc1 | 58* | 1 | . | . | -2 | 14
COc1cc2c(cc1NC(=O)c1cccc([N+](=O)[O-])c1C)oc1ccccc12 | 37 | -5 | 13 | 102* | 27 | 18
C=CCNC(=S)NNC(=O)C(CCCC)CC(C)O (stereo not given) | -58 | -15 | -2 | -9 | 18 | 16
CCN(CC)S(=O)(=O)c1ccc(N2CCN(C)CC2)c(NC(=O)COc2ccc(F)cc2Cl)c1 | 59* | -2 | . | -3 | 7 | 8
SMILES | T cruzi repl | Calb FLC | Beta apoptosis | CSC inhib | NALP3 yeast inh | Mdm2-MdmX inh
Cc1ccc(-n2c(C)cc(/C([O-])=C(/C(=S)Nc3ccc(F)c(Cl)c3)[n+]3ccccc3)c2C)cc1 | 29 | 110* | . | -2 | 21 | -17
CCc1ccccc1NC(=O)CN(C)C(=O)Cn1cnc2ccc(Cl)cc2c1=O | . | . | 0 | . | 12 | 24
CCOC(=O)Nc1sc2c(c1C(=O)OCC)CCC2 | -9 | 14 | 0 | -7 | 28 | 20
Cc1ccc(C(=O)NC(=S)Nc2ccc(CN3CCCCC3)cc2)c(C)c1 | 60* | 6 | 1 | 53 | 14 | -5
Cc1cc(OCC(=O)N(C)Cc2ccccc2)ccc1Cl | 7 | -7 | 110* | -17 | 45 | -1
Cc1cc(C)nc(NC(=O)c2ccc(COc3ccccc3Cl)cc2)c1 | -10 | 3 | 9 | 99* | 7 | 9
